Assay results: ChEMBL document CHEMBL4706775, “Discovery of Arylsulfonamide Na1.7 Inhibitors: IVIVC, MPO Methods, and Optimization of Selectivity Profile” (ACS Med Chem Lett, 2021)
One block for each molecule: values may come before it.

Columns and labels:
[1] = biological target: Sodium channel protein type 8 subunit alpha (Homo sapiens, UniProt Q9UQD0); test: Inhibition of human Nav1.6 alpha expressed in HEK293 cells incubated for 5 mins with 6 consecutive train pulses to -10 mV at 0.1 Hz and holding potential of -65 mV by Qube-automated patch clamp assay; assay type: ADME, cell-based
Chain of Sodium channel protein type 8 subunit alpha (Q9UQD0 whole entry): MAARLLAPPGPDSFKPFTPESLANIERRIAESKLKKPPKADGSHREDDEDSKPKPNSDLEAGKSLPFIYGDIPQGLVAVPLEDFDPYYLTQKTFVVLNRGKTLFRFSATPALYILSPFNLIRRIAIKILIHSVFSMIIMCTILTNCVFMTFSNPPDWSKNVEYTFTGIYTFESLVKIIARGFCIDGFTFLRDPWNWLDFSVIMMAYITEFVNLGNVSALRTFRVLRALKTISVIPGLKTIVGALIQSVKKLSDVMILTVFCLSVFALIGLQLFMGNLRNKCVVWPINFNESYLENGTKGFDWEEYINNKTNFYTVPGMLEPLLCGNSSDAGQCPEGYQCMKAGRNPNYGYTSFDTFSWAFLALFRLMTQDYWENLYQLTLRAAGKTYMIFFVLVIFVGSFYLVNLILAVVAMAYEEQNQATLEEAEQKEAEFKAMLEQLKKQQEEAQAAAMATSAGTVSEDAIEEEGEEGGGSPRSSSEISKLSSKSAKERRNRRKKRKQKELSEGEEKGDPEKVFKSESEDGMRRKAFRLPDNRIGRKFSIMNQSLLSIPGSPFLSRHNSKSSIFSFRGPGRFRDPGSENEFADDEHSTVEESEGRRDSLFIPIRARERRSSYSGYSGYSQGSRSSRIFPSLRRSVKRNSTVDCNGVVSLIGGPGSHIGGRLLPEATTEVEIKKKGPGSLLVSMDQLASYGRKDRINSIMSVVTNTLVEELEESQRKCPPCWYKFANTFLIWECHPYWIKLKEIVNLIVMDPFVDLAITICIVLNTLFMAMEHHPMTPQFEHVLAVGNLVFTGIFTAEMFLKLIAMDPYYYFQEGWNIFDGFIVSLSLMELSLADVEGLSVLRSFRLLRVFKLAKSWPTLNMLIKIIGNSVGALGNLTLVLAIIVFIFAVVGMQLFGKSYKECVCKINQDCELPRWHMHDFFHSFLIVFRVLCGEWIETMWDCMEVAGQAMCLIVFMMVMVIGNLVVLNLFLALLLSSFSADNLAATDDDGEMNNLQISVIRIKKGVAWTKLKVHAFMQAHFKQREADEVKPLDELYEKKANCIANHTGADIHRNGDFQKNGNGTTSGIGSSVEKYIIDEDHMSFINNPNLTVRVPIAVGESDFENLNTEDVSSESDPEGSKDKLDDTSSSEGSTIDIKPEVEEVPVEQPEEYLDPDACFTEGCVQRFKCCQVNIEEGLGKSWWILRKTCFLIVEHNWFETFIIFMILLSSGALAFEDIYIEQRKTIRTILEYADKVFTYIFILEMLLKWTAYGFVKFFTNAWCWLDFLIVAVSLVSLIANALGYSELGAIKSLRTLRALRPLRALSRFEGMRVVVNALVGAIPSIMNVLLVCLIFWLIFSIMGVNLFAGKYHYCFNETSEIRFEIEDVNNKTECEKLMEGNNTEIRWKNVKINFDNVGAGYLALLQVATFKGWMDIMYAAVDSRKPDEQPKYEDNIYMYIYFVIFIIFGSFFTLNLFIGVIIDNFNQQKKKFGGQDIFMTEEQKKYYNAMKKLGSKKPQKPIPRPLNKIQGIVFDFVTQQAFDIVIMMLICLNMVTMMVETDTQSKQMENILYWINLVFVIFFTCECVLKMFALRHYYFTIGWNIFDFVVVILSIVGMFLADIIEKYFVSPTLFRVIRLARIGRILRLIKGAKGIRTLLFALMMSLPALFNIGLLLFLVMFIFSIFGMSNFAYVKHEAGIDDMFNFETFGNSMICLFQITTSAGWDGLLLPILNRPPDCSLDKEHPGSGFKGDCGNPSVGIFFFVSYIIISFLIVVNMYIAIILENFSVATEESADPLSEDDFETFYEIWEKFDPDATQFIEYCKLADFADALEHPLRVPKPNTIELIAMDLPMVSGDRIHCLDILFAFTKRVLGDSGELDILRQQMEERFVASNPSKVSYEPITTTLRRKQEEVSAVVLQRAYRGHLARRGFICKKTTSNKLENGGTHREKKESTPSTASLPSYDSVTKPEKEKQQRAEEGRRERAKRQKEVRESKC

[2] = biological target: Sodium channel protein type 9 subunit alpha (Homo sapiens, UniProt Q15858); test: Inhibition of human Nav1.7 alpha expressed in HEK293 cells incubated for 5 mins with 6 consecutive train pulses to -10 mV at 0.1 Hz and holding potential of -65 mV by Qube-automated patch clamp assay; assay type: cell-based
Chain of Sodium channel protein type 9 subunit alpha (Q15858 whole entry): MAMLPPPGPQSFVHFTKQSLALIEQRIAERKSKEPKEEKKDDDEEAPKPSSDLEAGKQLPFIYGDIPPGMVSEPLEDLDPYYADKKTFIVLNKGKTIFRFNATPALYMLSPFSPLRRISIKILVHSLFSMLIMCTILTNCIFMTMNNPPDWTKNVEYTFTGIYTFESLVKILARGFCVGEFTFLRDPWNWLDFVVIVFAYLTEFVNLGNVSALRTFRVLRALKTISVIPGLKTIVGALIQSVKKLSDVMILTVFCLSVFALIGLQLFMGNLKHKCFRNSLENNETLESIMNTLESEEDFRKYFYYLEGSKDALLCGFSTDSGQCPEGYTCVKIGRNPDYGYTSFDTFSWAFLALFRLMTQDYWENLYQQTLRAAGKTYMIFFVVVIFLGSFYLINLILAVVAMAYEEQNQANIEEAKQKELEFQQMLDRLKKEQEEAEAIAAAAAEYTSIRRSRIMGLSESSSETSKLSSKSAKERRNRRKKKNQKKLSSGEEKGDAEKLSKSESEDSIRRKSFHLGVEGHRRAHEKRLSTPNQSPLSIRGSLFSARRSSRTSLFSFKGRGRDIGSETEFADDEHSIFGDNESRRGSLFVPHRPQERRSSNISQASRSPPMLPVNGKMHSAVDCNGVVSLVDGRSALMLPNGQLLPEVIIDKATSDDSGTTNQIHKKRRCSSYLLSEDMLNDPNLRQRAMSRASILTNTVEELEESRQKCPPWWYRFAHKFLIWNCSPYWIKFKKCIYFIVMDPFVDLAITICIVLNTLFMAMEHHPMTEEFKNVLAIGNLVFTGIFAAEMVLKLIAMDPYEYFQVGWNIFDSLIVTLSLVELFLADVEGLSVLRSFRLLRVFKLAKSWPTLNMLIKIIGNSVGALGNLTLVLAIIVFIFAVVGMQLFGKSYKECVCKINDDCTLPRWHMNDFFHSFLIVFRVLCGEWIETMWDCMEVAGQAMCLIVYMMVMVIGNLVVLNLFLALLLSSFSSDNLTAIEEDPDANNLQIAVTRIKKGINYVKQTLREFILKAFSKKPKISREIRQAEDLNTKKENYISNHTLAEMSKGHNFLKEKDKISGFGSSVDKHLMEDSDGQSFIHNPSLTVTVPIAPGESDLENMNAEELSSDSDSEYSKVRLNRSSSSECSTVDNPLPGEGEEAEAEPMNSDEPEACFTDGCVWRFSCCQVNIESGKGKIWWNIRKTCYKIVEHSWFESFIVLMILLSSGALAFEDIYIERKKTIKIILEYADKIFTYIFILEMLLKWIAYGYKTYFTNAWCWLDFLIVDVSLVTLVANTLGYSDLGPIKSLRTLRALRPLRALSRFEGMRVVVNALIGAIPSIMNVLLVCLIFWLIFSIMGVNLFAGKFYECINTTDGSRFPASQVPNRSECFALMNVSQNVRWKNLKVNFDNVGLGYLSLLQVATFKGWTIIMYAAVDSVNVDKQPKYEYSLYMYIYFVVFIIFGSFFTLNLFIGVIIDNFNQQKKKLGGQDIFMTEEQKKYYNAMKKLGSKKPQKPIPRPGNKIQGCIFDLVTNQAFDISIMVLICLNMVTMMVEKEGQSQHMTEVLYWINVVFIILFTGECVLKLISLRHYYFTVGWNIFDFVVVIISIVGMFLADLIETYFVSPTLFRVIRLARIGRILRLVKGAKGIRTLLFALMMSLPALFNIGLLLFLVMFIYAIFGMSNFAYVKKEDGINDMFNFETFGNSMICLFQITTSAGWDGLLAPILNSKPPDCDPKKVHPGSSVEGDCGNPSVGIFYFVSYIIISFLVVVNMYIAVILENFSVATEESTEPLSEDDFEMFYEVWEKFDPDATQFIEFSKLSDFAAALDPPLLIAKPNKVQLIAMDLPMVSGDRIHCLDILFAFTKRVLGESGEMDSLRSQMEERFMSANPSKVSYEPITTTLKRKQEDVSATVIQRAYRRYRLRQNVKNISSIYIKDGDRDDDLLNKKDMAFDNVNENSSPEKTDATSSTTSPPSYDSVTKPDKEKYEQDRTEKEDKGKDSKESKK

[3] = Apparent permeability in MDCK cells by Monolayer assay; assay type: ADME, cell-based, Canis lupus familiaris; conditions: dog
[4] = Intrinsic clearance in rat at 0.05 mg/kg, iv administered as cassette dose or 2 mg/kg, iv administered as single dose; conditions: in vivo
[5] = Kinetic solubility of compound at pH 2 by HPLC analysis; assay type: physicochemical; conditions: buffer, read-out: Kinetic_solubility
[6] = Drug concentration in mouse CSF at 100 mg/kg, po measured after 1.25 hrs; assay type: ADME, organism-based, Cerebrospinal fluid; conditions: read-out: Ct
Cytochrome P450 2D6 = Cytochrome P450 2D6 (Homo sapiens, UniProt P10635); test: Inhibition of […] (unknown origin); assay type: ADME
Chain of Cytochrome P450 2D6 (P10635 whole entry): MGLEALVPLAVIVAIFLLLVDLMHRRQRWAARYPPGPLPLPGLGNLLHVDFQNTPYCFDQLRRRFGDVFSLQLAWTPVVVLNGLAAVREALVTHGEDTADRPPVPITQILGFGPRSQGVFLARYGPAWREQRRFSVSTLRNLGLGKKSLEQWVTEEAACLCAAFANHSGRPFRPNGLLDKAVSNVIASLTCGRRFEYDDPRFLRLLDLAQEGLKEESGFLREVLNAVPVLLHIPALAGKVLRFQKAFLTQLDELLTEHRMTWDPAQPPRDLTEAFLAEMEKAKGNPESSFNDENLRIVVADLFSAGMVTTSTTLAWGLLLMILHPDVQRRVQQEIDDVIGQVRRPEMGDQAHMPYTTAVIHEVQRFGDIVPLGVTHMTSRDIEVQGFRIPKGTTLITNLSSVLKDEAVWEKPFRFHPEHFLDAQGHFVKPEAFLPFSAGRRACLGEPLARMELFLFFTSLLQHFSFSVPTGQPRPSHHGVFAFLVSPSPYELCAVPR

[7] = Drug concentration in mouse plasma at 100 mg/kg, po measured after 1.25 hrs; assay type: ADME, organism-based
[8] = Unbound plasma concentration in rhesus monkey at 19.2 mg/kg; assay type: ADME, organism-based, Macaca mulatta; conditions: in vivo
Procedure, shortened: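 Anesthetized rhesus monkeys, n = 4, imaged by olfactory-bulb fMRI over 2 h; IV infusion in 30% Captisol (~8 mL/animal) started at 1 h and continued for 1 h; unbound plasma concentration determined alongside olfactory inhibition.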

[9] = Volume of distribution at steady state in rat; assay type: ADME; conditions: in vivo, read-out: Vdss
[10] = Drug concentration in plasma of formalin-induced C57BL/6 mouse model of formalin-induced pain at 100 mg/kg, po pretreated with compound for 15 mins followed by formalin challenge and measured after […]; assay type: ADME, organism-based
[11] = Clearance in rhesus monkey; assay type: ADME, Macaca mulatta; conditions: in vivo
[12] = Distribution coefficient, log D of the compound by MSD HPLC analysis; assay type: physicochemical; conditions: octanol/water
[13] = Kinetic solubility of compound at pH 7 by HPLC analysis; assay type: physicochemical; conditions: buffer, read-out: Kinetic_solubility
[14] = Protein binding in mouse plasma; assay type: ADME, cell-free; conditions: read-out: PPB (converted)
Nav1.5 = Nav1.5 (Homo sapiens, UniProt Q14524); test: Inhibition of human Nav1.5 alpha expressed in HEK293 cells expressed in HEK293 cells incubated for 5 mins with 6 consecutive train pulses to -10 mV at 0.1 Hz and holding potential of -65 mV by Qube-automated patch clamp assay; assay type: ADME, cell-based; conditions: HEK293 cells expressing human Nav1.5 alpha
[15] = Volume of distribution at steady state in rhesus monkey; assay type: ADME, Macaca mulatta; conditions: in vivo, read-out: Vdss
Cytochrome P450 3A4 = Cytochrome P450 3A4 (Homo sapiens, UniProt P08684); test: Inhibition of CYP3A4 (unknown origin); assay type: ADME
Chain of Cytochrome P450 3A4 (P08684 whole entry): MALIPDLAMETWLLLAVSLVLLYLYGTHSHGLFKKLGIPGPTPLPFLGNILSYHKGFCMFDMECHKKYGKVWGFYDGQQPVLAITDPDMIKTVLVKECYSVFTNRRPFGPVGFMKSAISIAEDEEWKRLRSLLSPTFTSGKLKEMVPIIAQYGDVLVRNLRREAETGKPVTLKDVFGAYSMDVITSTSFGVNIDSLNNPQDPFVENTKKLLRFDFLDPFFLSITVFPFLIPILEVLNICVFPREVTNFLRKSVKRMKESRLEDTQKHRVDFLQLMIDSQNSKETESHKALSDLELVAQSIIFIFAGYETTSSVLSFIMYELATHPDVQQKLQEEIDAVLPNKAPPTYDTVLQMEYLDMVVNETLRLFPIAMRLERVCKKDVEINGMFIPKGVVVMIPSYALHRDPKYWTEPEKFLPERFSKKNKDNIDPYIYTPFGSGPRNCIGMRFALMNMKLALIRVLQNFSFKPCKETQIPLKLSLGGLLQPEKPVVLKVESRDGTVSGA

[16] = Clearance in rat; assay type: ADME; conditions: in vivo
P-glycoprotein [17] = test: Substrate activity at rat p-glycoprotein assessed as efflux ratio of permeability across basal to apical membrane over apical to basal membrane; assay type: ADME; conditions: not told
[18] = Inhibition of rhesus monkey Nav1.7 alpha expressed in HEK293 cells; assay type: cell-based, Macaca mulatta
[19] = Protein binding in rhesus monkey plasma; assay type: ADME, cell-free, Macaca mulatta; conditions: read-out: PPB (converted)
Mus musculus [20] = organism: Mus musculus; test: Analgesic activity in mouse models of formalin-induced nociception assessed as reduction in paw pain; assay type: functional
[21] = Drug concentration in mouse brain at 100 mg/kg, po measured after 1.25 hrs; assay type: ADME, organism-based; conditions: read-out: Ct
[22] = Volume of distribution at steady state in dog; assay type: ADME, Canis lupus familiaris; conditions: in vivo, read-out: Vdss
Mus musculus [23] = test: Reversal of formalin-induced nociception in po dosed C57BL/6 mouse pretreated with compound for 15 mins followed by formalin challenge and measured after 20 to 35 mins; assay type: functional; conditions: time min <=75
Procedure, shortened: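 C57BL/6 mice given compound orally at three dose levels or vehicle (10% Tween 80, 5 mL/kg) 15 min before formalin injection; nociceptive behaviors scored in phase 1 and phase 2; N = 8/group; within-subject ANOVA and 1-sample t test versus vehicle.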

Cytochrome P450 2C9 = Cytochrome P450 2C9 (Homo sapiens, UniProt P11712); test: Inhibition of CYP2C9 (unknown origin); assay type: ADME
[24] = biological target: T1, Nuclear receptor subfamily 1 group I member 2 (Homo sapiens, UniProt O75469); test: Activation of PXR (unknown origin); assay type: ADME
T1 sequence (O75469 whole entry): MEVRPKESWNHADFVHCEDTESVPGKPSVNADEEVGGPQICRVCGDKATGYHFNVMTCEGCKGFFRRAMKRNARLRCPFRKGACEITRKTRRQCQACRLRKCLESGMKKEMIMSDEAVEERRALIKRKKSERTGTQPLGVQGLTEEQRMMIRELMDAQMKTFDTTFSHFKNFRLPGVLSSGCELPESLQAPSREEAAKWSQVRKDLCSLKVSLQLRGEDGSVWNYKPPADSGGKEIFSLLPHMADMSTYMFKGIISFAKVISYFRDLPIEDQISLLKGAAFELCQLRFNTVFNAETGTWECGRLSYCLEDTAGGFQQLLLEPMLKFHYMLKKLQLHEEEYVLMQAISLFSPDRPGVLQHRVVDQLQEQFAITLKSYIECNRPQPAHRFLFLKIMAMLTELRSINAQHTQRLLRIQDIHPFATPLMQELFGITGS

[25] = Intrinsic Clearance in rhesus monkey; assay type: ADME, Macaca mulatta
[26] = Dissociation constant, pKa of the sulfonamide compound; assay type: physicochemical
Mus musculus [27] = test: Analgesic activity against formalin-induced nociception in po dosed C57BL/6J mouse pretreated with compound for 15 mins followed by formalin challenge and measured after […]; assay type: functional, organism-based
[28] = Oral bioavailability in rat; assay type: ADME, organism-based; conditions: in vivo
[29] = Selectivity ratio of IC50 for human Nav 1.5 expressed in HEK293 cells to IC50 for human Nav 1.7 alpha expressed in HEK293 cells
[30] = Half life in rat; assay type: ADME; conditions: in vivo
[31] = Intrinsic Clearance in dog; assay type: ADME, Canis lupus familiaris
[32] = Drug concentration in plasma of formalin-induced C57BL/6 mouse model of formalin-induced pain at 30 mg/kg, po pretreated with compound for 15 mins followed by formalin challenge and measured after […]; assay type: ADME, organism-based
[33] = Clearance in dog; assay type: ADME, Canis lupus familiaris; conditions: in vivo
[34] = Oral bioavailability in dog; assay type: ADME, organism-based, Canis lupus familiaris; conditions: in vivo
[35] = Half life in rhesus monkey; assay type: ADME, Macaca mulatta; conditions: in vivo
[36] = Selectivity ratio of IC50 for human Nav 1.6 alpha expressed in HEK293 cells to IC50 for human Nav 1.7 alpha expressed in HEK293 cells
[37] = Oral bioavailability in rhesus monkey; assay type: ADME, organism-based, Macaca mulatta; conditions: in vivo
[38] = Half life in dog; assay type: ADME, Canis lupus familiaris; conditions: in vivo
[39] = Protein binding in human plasma; assay type: ADME, cell-free; conditions: read-out: PPB (converted)
P-glycoprotein [40] = test: Substrate activity at human p-glycoprotein assessed as efflux ratio of permeability across basal to apical membrane over apical to basal membrane; assay type: ADME; conditions: not told
PXR = biological target: T2, PXR (Homo sapiens, UniProt O75469); test: Activation of PXR (unknown origin) relative to control; assay type: ADME
T2 sequence (O75469 whole entry): T1 sequence (O75469 whole entry)

[41] = Dissociation constant, pKa of the amine compound; assay type: physicochemical
[42] = Drug concentration in plasma of formalin-induced C57BL/6 mouse model of formalin-induced pain at 300 mg/kg, po pretreated with compound for 15 mins followed by formalin challenge and measured after […]; assay type: ADME, organism-based

IC50 [1]: > 34000 nM
IC50 [2]: 850 nM
SMILES: CN(C)[C@H](CNc1cc(F)c(S(=O)(=O)Nc2nccs2)cc1Cl)Cc1ccccc1

IC50 [1]: 2080 nM
IC50 [2]: 2970 nM
SMILES: CC1(CNc2cc(F)c(S(=O)(=O)Nc3nccs3)cc2Cl)CCCN1 (stereo in doubt; 4)

IC50 [1]: > 34000 nM
IC50 [2]: 1780 nM
Papp [3]: 5 ×10⁻⁶ cm/s
CL [4]: 8090 mL/min/kg
SMILES: CN[C@H](CNc1cc(F)c(S(=O)(=O)Nc2ncc(F)s2)cc1Cl)CC1CCC1

IC50 [1]: 420 nM
IC50 [2]: 25 nM
Papp [3]: 13 ×10⁻⁶ cm/s
CL [4]: 5830 mL/min/kg
SMILES: O=S(=O)(Nc1nccs1)c1cc(Cl)c(NCC2(Cc3ccccc3)CCCN2)cc1F (stereo not given)

IC50 [1]: 860 nM
IC50 [2]: 900 nM
SMILES: CC1(CNc2cc(F)c(S(=O)(=O)Nc3nccs3)cc2Cl)CCCN1 (stereo in doubt; 5)

Further lines, the molecule ahead of its results:

SMILES: O=S(=O)(Nc1nccs1)c1cc(Cl)c(NCC2CCCN2)cc1F (stereo in doubt; 6)
IC50 [1]: > 34000 nM
IC50 [2]: > 34000 nM

SMILES: CN[C@H](CNc1cc(F)c(S(=O)(=O)Nc2ncc(F)s2)cc1Cl)Cc1ccccc1
IC50 [1]: > 34000 nM
IC50 [2]: 400 nM
Papp [3]: 8 ×10⁻⁶ cm/s
CL [4]: 3020 mL/min/kg

SMILES: CN[C@H](CNc1cc(F)c(S(=O)(=O)Nc2ncc(F)s2)cc1Cl)CC(C)(C)C.Cl
solubility kinetic [5]: 170 µM
concentration at 1.25 h [6]: 0.005 µM
IC50 (Cytochrome P450 2D6): 20000 nM
concentration at 1.25 h [7]: 4.9 µM
Cp(f) [8]: 1.5 µM
Vd [9]: 2.1 L/kg
concentration at 1.75 h [10]: 6.64 µM
clearance [11]: 11 mL/min/kg
logD [12]: 1.7
solubility kinetic [13]: 148 µM
fraction unbound [14]: 0.06
IC90 at 5 min (Nav1.5): 3600 nM
Vd [15]: 0.3 L/kg
IC50 (Cytochrome P450 3A4): > 50000 nM
clearance [16]: 29 mL/min/kg
efflux ratio (P-glycoprotein [17]): > 14
IC50 [18]: 310 nM
fraction unbound [19]: 0.02
IC50 [1]: 18700 nM
IC90 (Mus musculus [20]): 220 nM
concentration at 1.25 h [21]: 0.1 µM
Vd [22]: 0.8 L/kg
IC50 [2]: 300 nM
Papp [3]: 8 ×10⁻⁶ cm/s
EC90 (Mus musculus [23]): 360 nM
IC50 (Cytochrome P450 2C9): 28000 nM
EC50 [24]: 10000 nM
CLint scaled [25]: 610 mL/min/kg
pKa [26]: 5.4
IC50 (Mus musculus [27]; Mus musculus, C57BL/6J): 4080 nM
IC90 (Mus musculus [27]; time 1.75 hrs): 6040 nM
bioavailability [28]: 100%
Ratio IC50 [29]: >390
half-life [30]: 2.5 h
CLint scaled [31]: 200 mL/min/kg
concentration at 1.75 h [32]: 3.27 µM
clearance [33]: 4.5 mL/min/kg
bioavailability [34]: 25%
CL [4]: 1670 mL/min/kg
half-life [35]: 1.3 h
Ratio IC50 [36]: 60
bioavailability [37]: 2%
half-life [38]: 6 h
fraction unbound [39]: 0.02
efflux ratio (P-glycoprotein [40]): 4.9
Emax (PXR): 80%
pKa [41]: 9
concentration at 1.75 h [42]: 8.86 µM

SMILES: CN[C@H](CNc1cc(F)c(S(=O)(=O)Nc2ncns2)cc1Cl)Cc1ccccc1
IC50 [1]: > 34000 nM
IC50 [2]: 1090 nM
